# How the values were obtained:
# Type in all cases: functional
# [1] = tested on: Escherichia coli; assay: Antimicrobial activity against Escherichia coli expressing beta-lactamase AmpC and extended-spectrum beta-lactamase by Etest
# How it was run: (§1)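 Clinical isolates from tigecycline phase 3 trials were received as frozen primary cultures. Serial isolates from one patient were riboprinted, and only the first of identical strains was kept. β-Lactamase genes were assigned by PCR. ESBL confirmation used Etest ESBL strips carrying ceftazidime or cefotaxime, alone and combined with clavulanic acid, following the strip maker's instructions.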
# [2] = tested on: Escherichia coli; assay: Antimicrobial activity against Escherichia coli expressing beta-lactamase AmpC by Etest; how it was run: as §1
# [3] = tested on: Klebsiella pneumoniae; assay: Antimicrobial activity against Klebsiella pneumoniae expressing beta-lactamase CTX by Etest based on multiple determinants
# How it was run: (§2)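 Clinical isolates from tigecycline phase 3 trials were received as frozen primary cultures. Repeat isolates from one patient were riboprinted, and only the first of identical strains was kept. β-lactamase genes were assigned by PCR against control strains, plus isoelectric focusing. ESBL confirmation used Etest ESBL strips carrying ceftazidime or cefotaxime with clavulanic acid, read per the manufacturer's instructions.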
# [4] = tested on: Escherichia coli; assay: Antimicrobial activity against Escherichia coli expressing beta-lactamase CTX and SHV by Etest; how it was run: as §1
# [5] = tested on: Escherichia coli; assay: Antimicrobial activity against Escherichia coli expressing beta-lactamase CTX by Etest based on multiple determinants; how it was run: as §1
# [6] = tested on: Klebsiella pneumoniae; assay: Antimicrobial activity against Klebsiella pneumoniae extended-spectrum beta-lactamase producing isolate by Etest; how it was run: as §2
# [7] = tested on: Proteus mirabilis; assay: Antimicrobial activity against Proteus mirabilis extended-spectrum beta-lactamase producing isolate by Etest; how it was run: as §2
# [8] = tested on: Escherichia coli; assay: Antimicrobial activity against Escherichia coli expressing beta-lactamase SHV by Etest; how it was run: as §1
# [9] = tested on: Escherichia coli; assay: Antimicrobial activity against Escherichia coli expressing beta-lactamase CTX by Etest based on single determinant; how it was run: as §1
# [10] = tested on: Klebsiella pneumoniae; assay: Antimicrobial activity against Klebsiella pneumoniae expressing beta-lactamase SHV by Etest based on single determinant; how it was run: as §2
# [11] = tested on: Klebsiella pneumoniae; assay: Antimicrobial activity against Klebsiella pneumoniae expressing beta-lactamase SHV by Etest based on multiple determinants; how it was run: as §2
# [12] = tested on: Klebsiella pneumoniae; assay: Antimicrobial activity against Klebsiella pneumoniae expressing beta-lactamase CTX by Etest based on single determinant; how it was run: as §2
# [13] = tested on: Klebsiella pneumoniae; assay: Antimicrobial activity against Klebsiella pneumoniae expressing extended-spectrum beta-lactamase and beta-lactamase AmpC by Etest; how it was run: as §1
# [14] = tested on: Proteus mirabilis; assay: Antimicrobial activity against Proteus mirabilis expressing extended-spectrum beta-lactamase by Etest based on single determinant; how it was run: as §2
# [15] = tested on: Proteus mirabilis; assay: Antimicrobial activity against Proteus mirabilis expressing extended-spectrum beta-lactamase by Etest based on multiple determinants; how it was run: as §2
# [16] = tested on: Proteus mirabilis; assay: Antimicrobial activity against Proteus mirabilis expressing beta-lactamase AmpC by Etest; how it was run: as §2
# [17] = tested on: Escherichia coli; assay: Antimicrobial activity against Escherichia coli extended-spectrum beta-lactamase producing isolate by Etest; how it was run: as §1
# [18] = tested on: Klebsiella pneumoniae; assay: Antimicrobial activity against Klebsiella pneumoniae expressing beta-lactamase SHV and CTX by Etest; how it was run: as §2
# [19] = tested on: Klebsiella pneumoniae; assay: Antimicrobial activity against Klebsiella pneumoniae expressing beta-lactamase DHA by Etest; how it was run: as §1
SMILES,MIC50 [1] [µg/mL],MIC90 [1] [µg/mL],MIC50 [3] [µg/mL],MIC90 [3] [µg/mL],MIC50 [4] [µg/mL],MIC90 [4] [µg/mL],MIC50 [5] [µg/mL],MIC90 [5] [µg/mL],MIC50 [6] [µg/mL],MIC90 [6] [µg/mL],MIC50 [7] [µg/mL],MIC90 [7] [µg/mL],MIC50 [9] [µg/mL],MIC90 [9] [µg/mL],MIC50 [10] [µg/mL],MIC90 [10] [µg/mL],MIC [11] [µg/mL],MIC50 [12] [µg/mL],MIC90 [12] [µg/mL],MIC [13] [µg/mL],also measured
CO/N=C(\C(=O)N[C@@H]1C(=O)N2C(C(=O)[O-])=C(C[N+]3(C)CCCC3)CS[C@H]12)c1csc(N)n1 [CEFEPIME],16,> 16,16,> 16,16,> 16,16,> 16,8,> 16,2,> 16,16,> 16,≤ 2,> 16,2,16,> 16,2,MIC [2]: 2 µg/mL; MIC [8]: 2 µg/mL; MIC [14]: 1 µg/mL; MIC [15]: 1 µg/mL; MIC [16]: 2 µg/mL
C[C@@H](O)[C@H]1C(=O)N2C(C(=O)O)=C(SCCNC=N)C[C@H]12 [IMIPENEM ANHYDROUS],0.25,0.5,0.25,0.5,≤ 0.12,0.25,≤ 0.12,0.25,0.25,1,2,4,≤ 0.12,0.25,0.25,1,0.12,0.25,0.5,0.06,MIC [2]: 0.12 µg/mL; MIC50 [17]: ≤ 0.12 µg/mL; MIC90 [17]: 0.25 µg/mL; MIC50 [18]: 0.25 µg/mL; MIC90 [18]: 0.5 µg/mL; MIC [19]: 0.5 µg/mL; MIC [14]: 0.5 µg/mL; MIC [15]: 2 µg/mL; MIC [16]: 1 µg/mL
C[C@H]1COc2c(N3CCN(C)CC3)c(F)cc3c(=O)c(C(=O)O)cn1c23.C[C@H]1COc2c(N3CCN(C)CC3)c(F)cc3c(=O)c(C(=O)O)cn1c23.O [LEVOFLOXACIN],16,> 16,4,16,16,> 16,> 16,> 16,2,> 16,8,> 16,16,> 16,0.5,16,0.12,4,> 16,2,MIC50 [17]: 16 µg/mL; MIC90 [17]: > 16 µg/mL; MIC50 [18]: 0.5 µg/mL; MIC90 [18]: > 16 µg/mL; MIC [14]: 0.12 µg/mL; MIC [15]: 2 µg/mL; MIC [16]: 4 µg/mL
